In ChEMBL document CHEMBL4371072, “Structure-Activity Relationship Studies and Plasmodium Life Cycle Profiling Identifies Pan-Active N-Aryl-3-trifluoromethyl Pyrido[1,2- a]benzimidazoles Which Are Efficacious in an in Vivo Mouse Model of Malaria” (J Med Chem, 2019):

Tests used:
[1] = target: T1, hERG (KCNH2) (Homo sapiens, UniProt Q12809); experiment: Inhibition of human ERG expressed in CHO cells assessed as reduction in peak channel current at 0.3 uM by IonWork patch-clamp electrophysiology method relative to control; format: cell-based; details: CHO cells expressing human ERG
[2] = system: Plasmodium falciparum; experiment: (§1) Antiplasmodial activity against chloroquine-resistant asexual blood stage of Plasmodium falciparum K1 infected in human RBC assessed as reduction in [3H]hypoxanthine incorporation preincubated for 48 hrs followed by [3H]hypoxanthine addition measured after 24 hrs by liquid scintillation counting method; format: functional, organism-based
Procedure, shortened: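 Asexual blood-stage P. falciparum K1 (multidrug resistant) screened by modified [3H]-hypoxanthine incorporation assay; IC50 as mean of n ≥ 2 assays, replicates differing above 3-fold excluded; chloroquine and artesunate controls.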

[3] = system: Plasmodium falciparum; experiment: as §1, with “chloroquine-sensitive” for “chloroquine-resistant”, “NF54” for “K1”; format: functional, organism-based
Procedure, shortened: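 Asexual blood-stage P. falciparum NF54 assay, run as a modified [3H]-hypoxanthine incorporation assay. Values are the mean of n ≥ 2 assays; determinations differing more than 3-fold were excluded. Chloroquine and artesunate served as controls.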

[4] = Metabolic stability in Balb/c mouse liver microsomes assessed as parent compound remaining at 0.1 uM after 30 mins in presence of NADPH by LC-MS/MS analysis
[5] = target: Voltage-gated inwardly rectifying potassium channel KCNH2 (Homo sapiens, UniProt Q12809); experiment: Inhibition of human ERG expressed in CHO cells assessed as reduction in peak channel current by IonWork patch-clamp electrophysiology method; format: cell-based
[6] = system: CHO; experiment: Cytotoxicity against CHO cells after 48 hrs by MTT assay; format: cell-based; details: Cricetulus griseus
[7] = system: Plasmodium falciparum; experiment: Ratio of IC50 for early stage of Plasmodium falciparum NF54-PfS16-GFP-Luc gametocytes to IC50 for late stage of Plasmodium falciparum NF54-Mal8p1.16-GFP-Luc gametocytes; format: functional
[8] = Half life in human liver microsomes at 0.1 uM in presence of NADPH by LC-MS/MS analysis
[9] = Selectivity index, ratio of IC50 for CHO cells to IC50 for chloroquine-sensitive asexual blood stage of Plasmodium falciparum NF54 infected in human RBC; format: toxicity; details: Chinese hamster, read-out: Ratio IC50
Procedure, shortened: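 Selectivity index taken as the ratio of the CHO-cell IC50 to the P. falciparum NF54 IC50.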

[10] = Resistance index, ratio of IC50 for chloroquine-resistant asexual blood stage of Plasmodium falciparum K1 infected in human RBC to IC50 for chloroquine-sensitive asexual blood stage of Plasmodium falciparum NF54 infected in human RBC; format: functional
[11] = Half life in Balb/c mouse liver microsomes at 0.1 uM in presence of NADPH by LC-MS/MS analysis
[12] = system: Plasmodium berghei; experiment: Antimalarial activity against liver stage form of luciferase transfected Plasmodium berghei sporozoites infected in human HuH7 cells preincubated with host cells for 1 hr followed by plasmodial infection and measured after 48 hrs by bioluminescence method; format: functional, organism-based; details: Huh-7
[13] = system: Plasmodium falciparum; experiment: Antiplasmodial activity against chloroquine-sensitive final late stage of Plasmodium falciparum NF54-Mal8p1.16-GFP-Luc gametocytes after 24 hrs by BacTiter-Glo assay; format: functional, organism-based; details: NF54, 24 h
Procedure, shortened: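 Late-stage PfNF54 gametocytes produced in vitro; gametocytocidal IC50 via luciferase reporter and ATP bioluminescence platforms; n=3 independent biological replicates in technical triplicates, ± S.E.M.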

[14] = Metabolic stability in human liver microsomes assessed as parent compound remaining at 0.1 uM after 30 mins in presence of NADPH by LC-MS/MS analysis
[15] = system: Plasmodium falciparum; experiment: Ratio of IC50 for late stage of Plasmodium falciparum NF54-Mal8p1.16-GFP-Luc gametocytes to IC50 for early stage of Plasmodium falciparum NF54-PfS16-GFP-Luc gametocytes; format: functional
[16] = target: T1, hERG (KCNH2); experiment: Inhibition of human ERG expressed in CHO cells assessed as reduction in peak channel current at 10 uM by IonWork patch-clamp electrophysiology method relative to control; format: cell-based; details: CHO cells expressing human ERG
Procedure, shortened: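 hERG potassium channel profiled by IonWorks patch-clamp electrophysiology, with 10 μM as the highest concentration tested. Values are the mean of 3 results from experiments run as biological and technical triplicates.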

[17] = system: Hemozoin; experiment: Inhibition of beta hematin formation after 5 hrs by NP40 detergent-based assay
[18] = Lipophilicity, log D of the compound; format: physicochemical; details: octanol/water
Procedure, shortened: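 LogD computed with ChemDraw 16.0.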

[19] = system: Plasmodium berghei; experiment: Antimalarial activity against GFP-fused Plasmodium berghei ANKA infected in NMRI mouse assessed as inhibition of parasitemia at 50 mg/kg, po administered consecutively at 4, 24, 48 and 72 hrs post infection by flow cytometry relative to control; format: functional
Procedure, shortened: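 NMRI mice infected intravenously with P. berghei; oral treatment at 50 mg/kg given 4, 24, 48 and 72 h post-infection (4 x 50 mg/kg). Control mice received vehicle only. Parasitemia of treated animals compared with that of untreated controls. Mice counted as cured if no parasitemia was detected 30 days after treatment.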

[20] = system: Plasmodium berghei; experiment: Antimalarial activity against GFP-fused Plasmodium berghei ANKA infected in NMRI mouse assessed as host mean survival time at 50 mg/kg, po administered consecutively at 4, 24, 48 and 72 hrs post infection; format: functional
Procedure, shortened: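 NMRI mice infected intravenously with P. berghei; oral treatment at 4, 24, 48 and 72 h post-infection (4 x 50 mg/kg), vehicle to controls; reference drug 4 x 30 mg/kg orally on four consecutive days. Parasitemia compared with untreated controls; mean survival days recorded; cure if no parasitemia 30 days after treatment.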

[21] = Solubility of the compound; format: physicochemical

Chain of Voltage-gated inwardly rectifying potassium channel KCNH2 (Q12809 whole entry): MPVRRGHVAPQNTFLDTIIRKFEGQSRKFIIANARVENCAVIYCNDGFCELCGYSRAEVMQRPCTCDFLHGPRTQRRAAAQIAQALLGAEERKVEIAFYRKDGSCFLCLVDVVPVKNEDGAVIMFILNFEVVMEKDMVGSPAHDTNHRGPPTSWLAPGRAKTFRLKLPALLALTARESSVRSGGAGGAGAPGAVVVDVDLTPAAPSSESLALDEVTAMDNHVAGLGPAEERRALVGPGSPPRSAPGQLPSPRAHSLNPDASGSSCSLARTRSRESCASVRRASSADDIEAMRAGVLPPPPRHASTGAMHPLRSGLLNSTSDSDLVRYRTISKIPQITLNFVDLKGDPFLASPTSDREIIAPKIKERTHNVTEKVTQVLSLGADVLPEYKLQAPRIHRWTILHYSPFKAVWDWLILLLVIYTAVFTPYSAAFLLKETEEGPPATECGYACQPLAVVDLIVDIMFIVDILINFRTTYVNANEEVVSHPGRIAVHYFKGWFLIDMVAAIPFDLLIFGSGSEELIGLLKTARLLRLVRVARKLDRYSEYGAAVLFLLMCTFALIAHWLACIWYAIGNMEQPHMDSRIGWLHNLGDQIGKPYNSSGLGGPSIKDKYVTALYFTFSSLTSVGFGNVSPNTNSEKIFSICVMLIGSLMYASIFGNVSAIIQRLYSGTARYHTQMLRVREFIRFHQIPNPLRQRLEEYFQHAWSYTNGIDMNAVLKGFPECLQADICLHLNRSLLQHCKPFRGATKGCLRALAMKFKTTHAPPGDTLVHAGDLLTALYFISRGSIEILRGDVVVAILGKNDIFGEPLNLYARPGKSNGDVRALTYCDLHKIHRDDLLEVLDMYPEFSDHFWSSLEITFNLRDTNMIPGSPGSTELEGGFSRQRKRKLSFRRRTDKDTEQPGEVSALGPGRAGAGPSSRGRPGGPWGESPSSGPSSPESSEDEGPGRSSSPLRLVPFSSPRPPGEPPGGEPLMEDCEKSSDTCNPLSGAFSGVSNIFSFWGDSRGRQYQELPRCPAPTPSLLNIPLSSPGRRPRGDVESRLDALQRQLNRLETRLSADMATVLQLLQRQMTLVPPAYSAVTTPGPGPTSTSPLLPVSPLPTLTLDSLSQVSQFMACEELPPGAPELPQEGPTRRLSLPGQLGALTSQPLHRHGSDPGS
T1 sequence (Q12809 whole entry): as above

Row | SMILES | IC50 [2] [nM] | IC50 [3] [nM] | IC50 [6] [nM] | selectivity ratio [9] | Ratio IC50 [10] | IC50 [13] [nM] | IC50 [17] [nM] | also measured
1 | N#Cc1c(C(F)(F)F)cc(NCc2cccc(F)c2)n2c1nc1cc(Cl)c(Cl)cc12 | 150 | 190 | 7030 | 37 | 0.79 | 270 |  | inhibition at 0.3 µM [1]: 6.53%; remaining at 0.5 h, 0.1 µM ([4]; microsomes): 84%; IC50 [5]: > 10000 nM; Ratio IC50 [7]: 1.2; half-life at 0.1 µM ([8]; microsomes): > 2.5 h; half-life at 0.1 µM ([11]; microsomes): 1.98 h; IC50 [12]: 70 nM; remaining at 0.5 h, 0.1 µM ([14]; microsomes): 100%; Ratio IC50 [15]: 0.5; inhibition at 10 µM [16]: < 40%
2 | N#Cc1c(C(F)(F)F)cc(Nc2ccc(CN3CCOCC3)cc2)n2c1nc1ccccc12 |  | > 2210 |  |  |  |  | 50000 | 
3 | CC(Nc1cc(C(F)(F)F)c(C#N)c2nc3ccccc3n12)c1ccc(S(C)(=O)=O)cc1 (stereo not given) |  | > 2680 |  |  |  |  | > 100000 | 
4 | N#Cc1c(C(F)(F)F)cc(NS(=O)(=O)c2ccccn2)n2c1nc1cc(Cl)c(Cl)cc12 |  | > 6000 |  |  |  |  | > 100000 | 
5 | N#Cc1c(C(F)(F)F)cc(NCc2cccs2)n2c1nc1cc(Cl)c(Cl)cc12 | 140 | 310 | 8480 | 27 | 0.45 | 1670 |  | inhibition at 0.3 µM [1]: 6.13%; IC50 [5]: > 10000 nM; IC50 [12]: 140 nM; inhibition at 10 µM [16]: < 40%
6 | N#Cc1c(C(F)(F)F)cc(NCc2ccccc2F)n2c1nc1cc(Cl)c(Cl)cc12 | 140 | 170 | 4300 | 25 | 0.82 | 370 |  | inhibition at 0.3 µM [1]: 5.49%; remaining at 0.5 h, 0.1 µM ([4]; liver microsomes): 84%; logD [18]: 4.16; IC50 [5]: > 10000 nM; inhibition in vivo at 50 mg/kg [19]: 99.9%; half-life at 0.1 µM ([8]; liver microsomes): > 2.5 h; half-life at 0.1 µM ([11]; liver microsomes): 1.98 h; IC50 [12]: 50 nM; MST [20]: 14 days; solubility [21]: < 5 µM; remaining at 0.5 h, 0.1 µM ([14]; liver microsomes): 97%; inhibition at 10 µM [16]: < 40%
7 | N#Cc1c(C(F)(F)F)cc(Nc2ccc(OC(F)(F)F)cc2)n2c1nc1cc(Cl)c(Cl)cc12 |  | > 1970 |  |  |  |  | 32000 | 
8 | N#Cc1c(C(F)(F)F)cc(NCc2ccccn2)n2c1nc1ccccc12 | 1640 | 1160 | > 272000 | > 234 | 1.41 |  | > 100000 | 
9 | Cc1ccc(CNc2cc(C(F)(F)F)c(C#N)c3nc4cc(Cl)c(Cl)cc4n23)cc1 |  | 400 | 6060 | 15 |  | 600 |  | remaining at 0.5 h, 0.1 µM ([4]; microsomes): 69%; Ratio IC50 [7]: 0.2; half-life at 0.1 µM ([8]; microsomes): > 2.5 h; half-life at 0.1 µM ([11]; microsomes): 0.933 h; remaining at 0.5 h, 0.1 µM ([14]; microsomes): 91%; Ratio IC50 [15]: 6
10 | N#Cc1c(C(F)(F)F)cc(NCc2ccc(F)cc2)n2c1nc1cc(Cl)cc(Cl)c12 | 210 | 310 | 1660 |  |  | 740 |  | 
11 | CN(C)c1ccc2nc3ccc(N(C)C)cc3[s+]c2c1 [METHYLENE BLUE ANHYDROUS] |  |  |  |  |  | 900 |  | 
12 | CC(Nc1cc(C(F)(F)F)c(C#N)c2nc3cc(Cl)c(Cl)cc3n12)c1ccc(S(C)(=O)=O)cc1 (stereo not given) |  | 4970 |  |  |  |  | 32000 | 
